Test results taken from ChEMBL document CHEMBL1150373, “Selection of phage-displayed peptides that bind to a particular ligand-bound antibody” (Bioorg Med Chem, 2008).
Peptide text beside a SMILES is read from it.

How the values were obtained:
[1] = Binding affinity to mouse-human chimeric antibody 93F3
[2] = Binding affinity to fragment antigen binding portion of mouse-human chimeric 93F3 antibody assessed as relative signal by ELISA in presence of 10 uM 5-{[4-(3,5-dioxohexyl)phenyl]amino}-5-oxopentanoic acid
Summary of the method: (§1)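 Antibody 93F3 coated on microtiter wells (1 µg/25 µL PBS, 37 °C 1 h), blocked with 3% BSA/PBS at 37 °C 1 h. Phage culture supernatant was added with diketone (final 10 µM, from 20 µM in 1% DMSO/PBS) or PBS alone, then incubated 37 °C 1 h. Wells washed with water; bound phage detected with anti-M13–HRP plus ABTS/H2O2, A405.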

[3] = Binding affinity to fragment antigen binding portion of mouse-human chimeric 93F3 antibody assessed as relative signal by ELISA in presence of 10 uM 2-acetylcyclohexanone
Summary of the method: as §1

[4] = Binding affinity to fragment antigen binding portion of mouse-human chimeric 93F3 antibody assessed as relative signal by ELISA
Summary of the method: as §1

[5] = Binding affinity to fragment antigen binding portion of mouse-human chimeric 93F3 antibody assessed as relative signal by ELISA in presence of 10 uM 6-(4-nitrophenyl)hexane-2,4-dione
Summary of the method: as §1

Row | Kd [1] | Activity [2] | Activity [3] | Activity [4] | Activity [5] | Compound
1 | 1 µM |  |  |  |  | CC(=O)CC(=O)CCc1ccccc1
2 |  | 0.1 | 0.7 | 1 | 0.1 | CC(C)C[C@@H](NC(=O)[C@H](Cc1ccc(O)cc1)NC(=O)[C@@H](N)Cc1c[nH]c2ccccc12)C(=O)N1CCC[C@H]1C(=O)N[C@@H](CC(=O)O)C(=O)N[C@@H](CC(N)=O)C(=O)N1CCC[C@H]1C(=O)N[C@@H](CO)C(=O)N[C@H](C(=O)N[C@@H](Cc1c[nH]c2ccccc12)C(=O)N[C@@H](Cc1cnc[nH]1)C(=O)N[C@H](C(=O)O)[C@@H](C)O)[C@@H](C)O
3 |  | 0.1 | 1 | 0.2 | 0.1 | C[C@H](O)[C@H](NC(=O)[C@@H]1CCCN1C(=O)[C@H](Cc1ccccc1)NC(=O)[C@H](Cc1c[nH]c2ccccc12)NC(=O)[C@H](Cc1c[nH]c2ccccc12)NC(=O)[C@@H]1CCCN1C(=O)[C@@H](N)CS)C(=O)N[C@@H](CCC(N)=O)C(=O)N[C@@H](CS)C(=O)O
4 |  | 0.1 | 0.8 | 1 | 0.2 | CC(C)C[C@H](NC(=O)[C@H](Cc1cnc[nH]1)NC(=O)[C@H](Cc1c[nH]c2ccccc12)NC(=O)[C@@H]1CCCN1C(=O)[C@@H](N)CS)C(=O)N[C@@H](CC(C)C)C(=O)N1CCC[C@H]1C(=O)N[C@@H](Cc1ccccc1)C(=O)N[C@@H](CS)C(=O)O (H-CPWHLLPFC-OH)
5 |  | 1 | 0.2 | 0.2 | 0.2 | CC(C)C[C@H](NC(=O)[C@H](C)NC(=O)[C@H](Cc1cnc[nH]1)NC(=O)[C@@H](NC(=O)[C@H](CC(C)C)NC(=O)[C@@H]1CCCN1C(=O)[C@H](CO)NC(=O)[C@@H](N)CS)[C@@H](C)O)C(=O)N[C@@H](CS)C(=O)O (H-CSPLTHALC-OH)
6 |  | 1 | 0.1 | 0.1 | 0.1 | CC(C)C[C@H](NC(=O)[C@H](Cc1c[nH]c2ccccc12)NC(=O)[C@H](Cc1cnc[nH]1)NC(=O)[C@@H](NC(=O)[C@H](Cc1ccccc1)NC(=O)[C@@H]1CCCN1C(=O)[C@@H](NC(=O)[C@@H](N)CS)[C@@H](C)O)[C@@H](C)O)C(=O)N[C@@H](CS)C(=O)O (H-CTPFTHWLC-OH)
7 |  | 0.1 | 0.7 | 1 | 0.2 | H-QVPWSYLANGLL-OH
